CHO-K1 Ca ag: counter-screen for M1 agonists: effect in parental CHO-K1 cells; 360,000 tested, 0.48% active; Fluo-8 calcium fluorescence; scaled to maximal ATP response, vehicle zero; AID 602248; activation, % at 3 µM; in the data active = activation above about 15%;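 also: untransfected CHO-K1 host cells lacking M1 receptor as counterscreen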
CHO-K1 Ca antag: nonselective inhibitor or artifact in parental CHO-K1 cells; ATP-induced calcium, Fluo-8 fluorescence; inhibition, % at 3 µM; 360,000 tested, 0.6% active; AID 602250;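 active = inhibition above a per-plate cutoff, the plate's mean sample inhibition plus 3 SD, cut at about 24% in these data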;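 also: 0% = DMSO plus EC80 ATP and 100% = DMSO alone without ATP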
TRPN1 ag: agonists of zebrafish TRPN1 channel. HEK293 zebrafish TRPN1-YFP, Fluo-8 calcium fluorescence; 100% = response to 87 µM carbachol. activation, % at 3 µM. 220,000 tested, 0.18% active;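 active = activation above its plate's cutoff, the mean activation of test wells on that plate plus 3 SD, cut at about 19% in these data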;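 also: 0% = DMSO alone and 100% = 87 µM carbachol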
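Material: zebrafish TRPN1-YFP in HEK293 cells. Doses: one dose of 3 µM, 0.3% DMSO. Incubation: dye 1 h 37 °C plus 30 min RT. Measured by: intracellular calcium fluorescence with Fluo-8.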
CHO-K1 Ca PAM: nonselective activator or artifact in parental CHO-K1 calcium assay | ATP EC20, Fluo-8 calcium fluorescence; 0% at ATP EC20, 100% at ATP max | activation, % at 3 µM | 360,000 tested, 0.02% active | AID 602247;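 active = activation above the run cutoff, the mean activation of all test compounds plus 3 SD, cut at about 40% in these data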;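 also: peak over basal fluorescence ratio in a 140 s read after ATP addition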
TRPML3 ag: agonists of human TRPML3 channel; activation, % at 3 µM; Q8TDD5; 220,000 tested, 0.29% active; HEK293 TRPML3-YFP, Fluo-8 calcium fluorescence; 100% = the carbachol control signal;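 active = activation above its plate's cutoff, the mean activation of the plate's test wells plus 3 SD, cut at about 12% in these data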;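 also: 0% = DMSO only wells and 100% = carbachol wells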
Target sequence (Q8TDD5 whole entry, looked up): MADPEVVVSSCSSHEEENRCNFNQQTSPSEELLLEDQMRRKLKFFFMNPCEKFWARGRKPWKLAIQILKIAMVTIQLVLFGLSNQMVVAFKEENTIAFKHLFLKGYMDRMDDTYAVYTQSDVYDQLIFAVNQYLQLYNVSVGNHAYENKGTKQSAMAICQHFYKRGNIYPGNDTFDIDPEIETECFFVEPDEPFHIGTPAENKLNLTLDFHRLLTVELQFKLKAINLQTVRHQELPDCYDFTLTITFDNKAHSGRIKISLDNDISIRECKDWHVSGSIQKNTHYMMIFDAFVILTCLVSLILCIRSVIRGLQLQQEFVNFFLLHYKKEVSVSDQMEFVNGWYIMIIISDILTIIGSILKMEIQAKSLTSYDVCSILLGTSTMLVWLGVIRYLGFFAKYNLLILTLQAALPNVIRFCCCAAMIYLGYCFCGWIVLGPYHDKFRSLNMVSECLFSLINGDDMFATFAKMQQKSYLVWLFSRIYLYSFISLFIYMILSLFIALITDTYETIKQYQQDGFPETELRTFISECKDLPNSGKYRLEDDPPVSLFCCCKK
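system = HEK293 cells stably carrying human TRPML3-YFP | doses = one concentration, 3 µM nominal, 0.3% DMSO | timing = dye loading 1 h 37 °C then 30 min ambient, 125 s read | detection = Fluo-8 calcium dye fluorescence, ex 470-495, em 515-575 nm | benchmarks = high control carbachol 87 µM, low control DMSO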
* hit, by the source's call. In the library only some 1.2% were active in any assay of this set; here they are far more common.

What do the screens show for `COc1ccc(OC)c(C(=O)c2ccc(C(=O)Nc3ccc4ccccc4c3)cc2)c1`?
CHO-K1 Ca ag: 0; CHO-K1 Ca antag: 27*; TRPN1 ag: 2; CHO-K1 Ca PAM: -16; TRPML3 ag: 1

Results for CC1(C(=O)NS(=O)(=O)c2ccccc2C(F)(F)F)CCN1C(=O)CCc1ccccc1 (centres undefined) ?
CHO-K1 Ca ag: 1; CHO-K1 Ca antag: 2; CHO-K1 Ca PAM: 3

What do the screens show for `COc1ccc(NC(=O)c2cccc(N3C(=O)C4C5C=CC(C6CC56)C4C3=O)c2)c(OC)c1` (centres undefined)?
CHO-K1 Ca ag: 18*; CHO-K1 Ca antag: -3; CHO-K1 Ca PAM: 16

What do the screens show for `CCn1ccnc1CN1CCc2c([nH]c3ccccc23)C1C(C)(C)C` (centres undefined)?
CHO-K1 Ca ag: 23*; CHO-K1 Ca antag: 12; TRPN1 ag: -1; CHO-K1 Ca PAM: 15; TRPML3 ag: 0

Results for Cc1cccc(C(=O)NC(=S)NNC(=O)c2ccc(Cl)cc2)c1 ?
CHO-K1 Ca ag: 110*; CHO-K1 Ca antag: 48*; TRPN1 ag: 102*; CHO-K1 Ca PAM: -16; TRPML3 ag: 44*

What do the screens show for `Cc1cccc(OCC(=O)NCc2n[nH]c(=O)c3ccccc23)c1`?
CHO-K1 Ca ag: 1; CHO-K1 Ca antag: 0; CHO-K1 Ca PAM: 12

What do the screens show for `Oc1ccc(-c2nc3ccccn3c2NCc2ccc3c(c2)OCO3)cc1`?
CHO-K1 Ca ag: 4; CHO-K1 Ca antag: 3; TRPN1 ag: 0; CHO-K1 Ca PAM: 9; TRPML3 ag: 0

How did CCCCn1nnnc1C(c1cc2ccccc2o1)N(C)Cc1ccccc1 (centres undefined) do in these assays?
CHO-K1 Ca ag: 2; CHO-K1 Ca antag: -21; CHO-K1 Ca PAM: 11

Results for CC(=O)c1ccc(NC(=O)c2ccc(S(=O)(=O)N3CCCC3)cc2)cc1 ?
CHO-K1 Ca ag: 1; CHO-K1 Ca antag: 20; TRPN1 ag: 4; CHO-K1 Ca PAM: -13; TRPML3 ag: 2

How did COc1cccc(/C=N\NS(=O)(=O)c2ccccc2)c1OC do in these assays?
CHO-K1 Ca ag: 2; CHO-K1 Ca antag: -3; CHO-K1 Ca PAM: 18

How did Cc1nnc2ccc(Oc3ccc(-c4ccccc4)cc3)nn12 do in these assays?
CHO-K1 Ca ag: 10; CHO-K1 Ca antag: 40*; TRPN1 ag: -1; CHO-K1 Ca PAM: -8; TRPML3 ag: -1

What do the screens show for `COc1ccc(-c2nc3ccc(Cl)cn3c2Cc2ccc(C)cc2)cc1OC`?
CHO-K1 Ca ag: 0; CHO-K1 Ca antag: 3; CHO-K1 Ca PAM: -7

What do the screens show for `CC1CCCC(C)N1C(=O)COC(=O)CNC(=O)c1sc2ccccc2c1Cl` (centres undefined)?
CHO-K1 Ca ag: 19*; CHO-K1 Ca antag: 18; CHO-K1 Ca PAM: -16

Results for CCCC1/C(=N/O)CC(c2ccccc2)NC1c1ccccc1 (centres undefined) ?
CHO-K1 Ca ag: 18*; CHO-K1 Ca antag: 37*; TRPN1 ag: -1; CHO-K1 Ca PAM: -16; TRPML3 ag: 2

Results for Cc1c(C(=O)N2CCCC2)sc(NC(=O)c2ccc(Cl)cc2)c1C#N ?
CHO-K1 Ca ag: 0; CHO-K1 Ca antag: 24*; TRPN1 ag: 2; CHO-K1 Ca PAM: -8; TRPML3 ag: 1

What do the screens show for `COc1ccc(CN2C[C@@H](CO)O[C@@H](n3cnc4c(NCCO)ncnc43)C2)cc1`?
CHO-K1 Ca ag: 0; CHO-K1 Ca antag: -5; CHO-K1 Ca PAM: -4

What do the screens show for `Cc1cc2n(n1)C(c1sccc1C)Nc1c(C)cccc1-2` (centres undefined)?
CHO-K1 Ca ag: 0; CHO-K1 Ca antag: 25*; TRPN1 ag: -2; CHO-K1 Ca PAM: -6; TRPML3 ag: 0

How did OC[C@@H]1CN(Cc2cccc3ccccc23)C[C@H](n2cnc3c(NCc4ccco4)ncnc32)O1 do in these assays?
CHO-K1 Ca ag: 8; CHO-K1 Ca antag: 4; CHO-K1 Ca PAM: 7

What do the screens show for `O=C(NCCc1ccccc1)c1nc(-c2cccs2)no1`?
CHO-K1 Ca ag: 0; CHO-K1 Ca antag: 26*; TRPN1 ag: 0; CHO-K1 Ca PAM: 4; TRPML3 ag: 0

How did N#CCc1c(C#N)c(N)nc(N2CCN(C=O)CC2)c1C#N do in these assays?
CHO-K1 Ca ag: 0; CHO-K1 Ca antag: 24*; TRPN1 ag: 0; CHO-K1 Ca PAM: -8; TRPML3 ag: 1

Results for Fc1ccc(-c2nc3ccccn3c2NCc2ccc3c(c2)OCO3)cc1 ?
CHO-K1 Ca ag: 4; CHO-K1 Ca antag: 26*; TRPN1 ag: -1; CHO-K1 Ca PAM: -8; TRPML3 ag: 0

How did CN1C(=O)c2ccccc2N(C)C1c1cccc(O)c1 (centres undefined) do in these assays?
CHO-K1 Ca ag: 1; CHO-K1 Ca antag: 4; CHO-K1 Ca PAM: -4

Results for Cc1ccc(S(=O)(=O)CC2CSc3nc4ccccc4n32)cc1 (centres undefined) ?
CHO-K1 Ca ag: 11; CHO-K1 Ca antag: 28*; TRPN1 ag: 4; CHO-K1 Ca PAM: -11; TRPML3 ag: 3

Results for CCCc1nc2ccc(C)cn2c1Cc1ccc(OC)cc1C ?
CHO-K1 Ca ag: 0; CHO-K1 Ca antag: 4; CHO-K1 Ca PAM: -1

What do the screens show for `O=C(NCCc1cn2ccccc2n1)c1cc(COc2ccc3ncccc3c2)on1`?
CHO-K1 Ca ag: 19*; CHO-K1 Ca antag: 33*; TRPN1 ag: 9; CHO-K1 Ca PAM: -11; TRPML3 ag: 5

How did COc1cccc(C#Cc2ccc3c(c2)O[C@H](CN(C)C)[C@@H](C)CN([C@@H](C)CO)S3(=O)=O)c1 do in these assays?
CHO-K1 Ca ag: 1; CHO-K1 Ca antag: 2; CHO-K1 Ca PAM: -3

What do the screens show for `Cc1cccc(C)c1-n1nnnc1C1(C)CCC(=O)N1CCc1ccc(O)cc1` (centres undefined)?
CHO-K1 Ca ag: 2; CHO-K1 Ca antag: 1; CHO-K1 Ca PAM: 12

Results for CCOC(=O)N1CCN(C(=O)c2c[nH]c3ccc(S(=O)(=O)N(C)c4cccc(C)c4)cc3c2=O)CC1 ?
CHO-K1 Ca ag: 0; CHO-K1 Ca antag: -7; CHO-K1 Ca PAM: 1

Results for CCOC(=O)CN(Cc1sccc1C)C(=O)Nc1ccc(OC)cc1OC ?
CHO-K1 Ca ag: 0; CHO-K1 Ca antag: 25*; TRPN1 ag: 0; CHO-K1 Ca PAM: -14; TRPML3 ag: 1

How did CCc1nc2ccc(C(=O)N3CCN(S(=O)(=O)CC)CC3)cn2c1N(CC)CCN(C)C do in these assays?
CHO-K1 Ca ag: 1; CHO-K1 Ca antag: 6; CHO-K1 Ca PAM: -7

What do the screens show for `CC1(C(=O)Nc2ccc3c(c2)OCO3)CCN1Cc1cccc2c1OCO2` (centres undefined)?
CHO-K1 Ca ag: 3; CHO-K1 Ca antag: -21; CHO-K1 Ca PAM: 58*

How did CN(Cc1ccccc1)S(=O)(=O)c1ccc2c(c1)n(C)c(=O)c(=O)n2C do in these assays?
CHO-K1 Ca ag: 0; CHO-K1 Ca antag: 0; TRPN1 ag: 2; CHO-K1 Ca PAM: 12; TRPML3 ag: 0

How did CN(c1ccc(C(=O)NCCSCc2ccccc2)cc1)S(=O)(=O)c1ccccc1 do in these assays?
CHO-K1 Ca ag: 0; CHO-K1 Ca antag: 24*; TRPN1 ag: -1; CHO-K1 Ca PAM: -9; TRPML3 ag: 0

How did Cc1ccc(-c2cnc(C(O)c3ccc(Cl)c(Cl)c3)[nH]2)cc1 (centres undefined) do in these assays?
CHO-K1 Ca ag: 7; CHO-K1 Ca antag: 14; CHO-K1 Ca PAM: -1
